Bioassay records: PubChem BioAssay, several laboratories
An excerpt weighted towards active compounds, which were near 3% of everything screened.
PKD1 kinase inh: blocks activity of human protein kinase D1. Q15139. PKD1 kinase fluorescence polarization assay. inhibition, % (concentration not given with the values). actives 0.056% (n = 200,000); in the data active = inhibition above about 50%
Cl transport mod: modulates chloride dependent transport by human KCC2; AID 1456; actives 2.2% (n = 190,000); Q9H2X9; KCC2 cells, thallium flux FluoZin-2 fluorescence; B-score of Tl+ flux slope (higher = more flux/activation; lower = inhibition) at 10 µM;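 active = thallium flux slope and its plate-corrected score both differing from the plate sample mean at a set confidence after two filtering rounds, in either direction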;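 also: slope of fluorescence scaled to starting intensity during 10 to 20 s after thallium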
Target sequence (Q9H2X9 whole entry, looked up): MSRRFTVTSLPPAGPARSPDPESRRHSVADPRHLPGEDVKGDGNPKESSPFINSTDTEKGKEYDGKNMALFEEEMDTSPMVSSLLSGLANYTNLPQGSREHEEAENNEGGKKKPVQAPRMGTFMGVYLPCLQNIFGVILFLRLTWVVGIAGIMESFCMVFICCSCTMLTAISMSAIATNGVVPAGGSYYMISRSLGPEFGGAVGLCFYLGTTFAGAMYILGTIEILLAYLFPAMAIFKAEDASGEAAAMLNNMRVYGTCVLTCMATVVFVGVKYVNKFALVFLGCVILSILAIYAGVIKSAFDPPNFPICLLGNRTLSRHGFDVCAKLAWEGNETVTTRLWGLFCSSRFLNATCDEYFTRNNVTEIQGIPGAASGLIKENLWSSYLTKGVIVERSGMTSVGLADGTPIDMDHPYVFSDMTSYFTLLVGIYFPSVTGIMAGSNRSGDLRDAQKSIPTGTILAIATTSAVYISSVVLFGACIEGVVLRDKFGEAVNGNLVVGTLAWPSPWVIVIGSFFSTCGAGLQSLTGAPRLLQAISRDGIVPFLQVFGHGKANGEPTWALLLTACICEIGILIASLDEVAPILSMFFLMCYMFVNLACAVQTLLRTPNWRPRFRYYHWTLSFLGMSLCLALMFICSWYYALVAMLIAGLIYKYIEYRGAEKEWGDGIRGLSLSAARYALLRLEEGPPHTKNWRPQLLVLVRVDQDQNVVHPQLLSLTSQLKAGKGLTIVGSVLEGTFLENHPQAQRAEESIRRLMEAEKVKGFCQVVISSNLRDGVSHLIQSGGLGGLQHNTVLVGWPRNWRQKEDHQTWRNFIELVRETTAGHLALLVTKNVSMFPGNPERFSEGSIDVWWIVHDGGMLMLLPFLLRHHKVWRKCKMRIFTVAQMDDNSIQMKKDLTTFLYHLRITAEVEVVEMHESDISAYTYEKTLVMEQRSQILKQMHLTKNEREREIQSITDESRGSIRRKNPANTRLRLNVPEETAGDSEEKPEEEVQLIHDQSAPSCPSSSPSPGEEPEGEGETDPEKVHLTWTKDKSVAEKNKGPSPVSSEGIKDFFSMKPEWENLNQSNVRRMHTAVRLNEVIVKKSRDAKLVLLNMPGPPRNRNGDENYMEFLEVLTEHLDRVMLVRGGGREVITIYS
ROMK mod: modulators of human ROMK potassium channel. Tet-inducible ROMK, thallium flux fluorescence; actives lie on both sides. B-score at 10 µM. actives 2% (n = 130,000). AID 1918;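 active = signal ratio slope over the read window, or its plate-corrected B-score, at least 3 SD from the plate mean, either direction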;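 also: B-score of the F/F0 ratio slope over 7 to 12 s after thallium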
Rad51 HR inh: blocks human Rad51 in homologous recombination; Q06609; hRad51 DNA strand exchange, fluorescence dequenching; inhibition, % at 10 µM; actives 0.085% (n = 200,000); AID 1385;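 active = inhibition above 40% at the single screening dose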
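Material: hRad51 filaments on single-stranded DNA; Reagent: Donor/quencher-labelled 47-bp dsDNA substrate; Compound: 10 µM final, single point; Schedule: 37 °C 15-min filament assembly, 30-min compound preincubation, 15-min exchange; Technique: FRET fluorescence, excitation 485 nm, emission 520 nm; Benchmarks: control wells and blank wells on each plate.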
KCC2 secondary: KCC2 (human) modulation, secondary assay | normalised thallium flux (F/F0 slope) at 10 µM | shares compounds with Cl transport mod | actives 15% (n = 3,700) | HEK293-KCC2, thallium flux, FluoZin2 fluorescence; hits give high values | AID 1713;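 active = thallium flux slope above the same plate's solvent-only control mean plus 3 SD; inconclusive = the two replicate wells disagree; inactive = no significant difference from solvent-only control wells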
KCC2 bumet counter: thallium flux persisting under bumetanide in KCC2 cells, counter-screen secondary assay; shares compounds with Cl transport mod; HEK293-KCC2 + bumetanide/ouabain, thallium flux FluoZin2; hits give high values; normalized thallium flux at 10 µM; actives 49% (n = 3,700);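 active = thallium entry rate above the same plate's blocked-transporter control wells by more than 3 SD; inconclusive = the two repeat wells disagree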;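 also: raw slope of fluorescence over initial fluorescence between 10 and 20 s after thallium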
KCC2 sec2: confirmation of human KCC2 transport modulators; AID 1715; normalized thallium flux at 10 µM; HEK293-KCC2, thallium flux FluoZin2 fluorescence; actives lie on both sides; F/F0 rise rate, 10–20 s post-thallium; shares compounds with Cl transport mod; actives 23% (n = 3,700);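 active = thallium flux slope more than 3 SD above or below the plate's solvent-only control mean, mostly below; inconclusive = the two repeat wells disagreed; inactive = no significant shift from solvent-only controls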
HEK293 Tl flux: acts in parental HEK cells, KCC2 counter-screen; shares compounds with Cl transport mod; HEK293 parental cells, thallium flux FluoZin2, ouabain; baseline-ratio fluorescence slope, 10–20 s after thallium; thallium flux rate (normalised fluorescence) at 10 µM; actives 46% (n = 3,700); AID 1716;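 active = thallium flux rate significantly above the same plate's solvent-only control wells, beyond their mean plus 3 SD; inconclusive = the two replicate wells gave conflicting results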
KCC2 retest ouab: KCC2 (human) modulation, ouabain retest | HEK293-KCC2, thallium flux FluoZin2 fluorescence; bidirectional: low = inhibitor, high = activator | shares compounds with Cl transport mod | raw Tl+ flux slope (below DMSO = inhibition, above = activation) at 10 µM | actives 48% (n = 3,700);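 active = thallium flux slope beyond 3 SD from same-plate DMSO control mean in most replicates, usually higher, sometimes lower; inconclusive = repeat tests gave conflicting results; inactive = no significant difference from controls in most replicates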;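 also: slope of initial-normalized fluorescence between seconds 10 and 20 after thallium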
HEK counter2: acts in parental HEK cells, second KCC2 counter-screen; shares compounds with Cl transport mod; HEK293 parental, thallium flux FluoZin-2 fluorescence slope; thallium flux slope at 10 µM; actives 33% (n = 3,700);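 active = thallium flux slope above the same plate's solvent-control mean plus 3 SD in both duplicate wells; inconclusive = duplicate wells that disagreed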;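 also: run without ouabain in cells lacking the KCC2 cotransporter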
Of the large screens only hits and unclear results are named; the others gave an inactive call (follow-up assays come after a bar, where shown).

C=CCOc1c(Br)cc(/C=N/n2c(CC)n[nH]c2=S)cc1Br	none
Clc1cccc(Cl)c1/C=N/Nc1c(Cl)cncc1Cl	none (no result: PKD1 kinase inh, Cl transport mod, ROMK mod)
Cc1[nH]c(=S)sc1Cc1ccc(Cl)c(Cl)c1	Cl transport mod 49 | KCC2 secondary inconclusive | KCC2 bumet counter 0.084 | KCC2 sec2 inconclusive | HEK293 Tl flux 0.037 | KCC2 retest ouab 0.048 | HEK counter2 0.015
O=C(CCn1c(=O)oc2ccccc21)N1CCc2ccccc21	none (no result: Cl transport mod) | KCC2 secondary inactive | KCC2 bumet counter inactive | KCC2 sec2 inactive | HEK293 Tl flux inactive | KCC2 retest ouab inconclusive | HEK counter2 inactive
O=C(N/N=C\c1cn(-c2ccccc2)nc1-c1ccccc1)c1ccc(Br)o1	Cl transport mod 3.91 (no result: ROMK mod, Rad51 HR inh) | KCC2 secondary inactive | KCC2 bumet counter 0.0124 | KCC2 sec2 inactive | HEK293 Tl flux 0.0132 | KCC2 retest ouab inactive | HEK counter2 inconclusive
Cc1ccc2cccc(OCC(=O)Nc3ccc4c(c3)OCO4)c2n1	Cl transport mod -5.9 | KCC2 secondary inconclusive | KCC2 bumet counter inactive | KCC2 sec2 inactive | HEK293 Tl flux inactive | KCC2 retest ouab 0.014 | HEK counter2 inactive
CN(C)CCNC(=O)c1ccc(Cl)s1	Cl transport mod 7.3 (no result: ROMK mod) | KCC2 secondary inactive | KCC2 bumet counter inactive | KCC2 sec2 inactive | HEK293 Tl flux inactive | KCC2 retest ouab inactive | HEK counter2 inconclusive
N#Cc1c(SCC(=O)Nc2nccs2)nc2c(c1-c1ccco1)CCCC2	none (no result: ROMK mod)
CCCc1nc2ccccc2c(=O)n1N	Cl transport mod 12 | KCC2 secondary inactive | KCC2 bumet counter inactive | KCC2 sec2 inactive | HEK293 Tl flux inactive | KCC2 retest ouab inactive | HEK counter2 inactive
O=C1CC(N2CCN(c3ccccc3F)CC2)C(=O)N1c1ccc(F)cc1 (stereo not given)	none
O=C(NCCc1ccccc1)c1noc2c1CCCCC2	none (no result: Cl transport mod, Rad51 HR inh) | KCC2 secondary inactive | KCC2 bumet counter inactive | KCC2 sec2 inconclusive | HEK293 Tl flux inactive | KCC2 retest ouab 0.019 | HEK counter2 inactive
CNC(=S)NNC(=O)c1cccs1	none (no result: PKD1 kinase inh)
Cc1cc(C(=O)CSc2nn3c(=O)c(C(C)(C)C)nnc3s2)c(C)n1C	none
COc1ccc(-c2nc3n(n2)C(c2ccncc2)C(C(N)=O)=C(C)N3)cc1 (stereo not given)	Cl transport mod 11.3 (no result: ROMK mod, Rad51 HR inh) | KCC2 secondary inactive | KCC2 bumet counter inactive | KCC2 sec2 inactive | HEK293 Tl flux inactive | KCC2 retest ouab inactive | HEK counter2 inactive
Cc1cccc(C)c1Nc1nnc(SCC(=O)c2ccc3c(c2)NC(=O)CO3)s1	Cl transport mod -3.8 | KCC2 secondary inactive | KCC2 bumet counter inactive | KCC2 sec2 inactive | HEK293 Tl flux inactive | KCC2 retest ouab 0.019 | HEK counter2 inactive
Cc1noc(C)c1CSCc1ccc(Cl)cc1	none (no result: ROMK mod)
CCCCCc1nc2ccccc2c(=O)n1N	none (no result: Cl transport mod, ROMK mod, Rad51 HR inh)
Cc1ccc(C(=O)O)cc1-c1ccc(/C=C2/NC(=O)N(c3ccccc3)C2=O)o1	Cl transport mod -4.6 | KCC2 secondary inactive | KCC2 bumet counter inactive | KCC2 sec2 0.022 | HEK293 Tl flux inactive | KCC2 retest ouab 0.014 | HEK counter2 inactive
CC(C(=O)NC1CCCc2ccccc21)N1CCN(c2ccc(F)cc2)CC1 (stereo not given)	none (no result: ROMK mod)
O=C(Cn1cnc2ccccc2c1=O)Nc1ccc(N2CCOCC2)cc1	none
CC(C)CCNC(=O)[C@H](CSCc1ccccc1)N1Cc2ccccc2C1=O	Cl transport mod -4.2 | KCC2 secondary 0.0058 | KCC2 bumet counter inactive | KCC2 sec2 inconclusive | HEK293 Tl flux inconclusive | KCC2 retest ouab 0.014 | HEK counter2 inactive
C=CCn1c(SCC(N)=O)nnc1-c1cnccn1	none (no result: PKD1 kinase inh)
C=CCNC(=O)NC(=O)COC(=O)CNS(=O)(=O)c1ccc(F)c(F)c1F	none
Cc1ccc(S(=O)(=O)CCNC(=O)Cc2ccccc2)cc1	none
CC(C)Cn1c(=S)[nH]c2ccccc2c1=O	Cl transport mod 64 | KCC2 secondary 0.0099 | KCC2 bumet counter 0.12 | KCC2 sec2 0.086 | HEK293 Tl flux 0.086 | KCC2 retest ouab 0.092 | HEK counter2 0.085
O=C(NC1CC1)c1cc2c(s1)-c1ccccc1OC2	none (no result: Cl transport mod, ROMK mod) | KCC2 secondary inactive | KCC2 bumet counter inactive | KCC2 sec2 inactive | HEK293 Tl flux inactive | KCC2 retest ouab 0.017 | HEK counter2 inactive
Cc1cc(S(=O)(=O)N(Cc2ccccc2)Cc2ccc(N(C)C)cc2)ccc1-n1cnnn1	none
CCCc1nc2ccccc2c(=O)n1-c1ccc(C(=O)OCC)cc1	none
O=c1c2ccccc2[nH]c(=S)n1CCC1=CCCCC1	Cl transport mod 38 | KCC2 secondary inconclusive | KCC2 bumet counter 0.082 | KCC2 sec2 0.048 | HEK293 Tl flux 0.032 | KCC2 retest ouab 0.043 | HEK counter2 0.026
CC(C)c1ccc(NC(=O)c2csnn2)cc1	Cl transport mod 6.7 | KCC2 secondary inactive | KCC2 bumet counter inactive | KCC2 sec2 inactive | HEK293 Tl flux inactive | KCC2 retest ouab inactive | HEK counter2 inactive
CCCCC(=O)NC(=O)NC(c1ccccc1)c1ccccc1	none (no result: PKD1 kinase inh, Cl transport mod, ROMK mod)
CCOc1ccccc1NC(=O)NC(=O)N(C)S(=O)(=O)c1ccc(C)cc1	none
Cc1cc(C)c2nc(Nc3nc(-c4ccccc4)cc(=O)[nH]3)nc(C)c2c1	none (no result: PKD1 kinase inh, ROMK mod, Rad51 HR inh)
N=C1S/C(=C\c2ccco2)C(=O)N1c1nccs1	Cl transport mod 18.8 | KCC2 secondary 0.0277 | KCC2 bumet counter 0.0745 | KCC2 sec2 inconclusive | HEK293 Tl flux 0.028 | KCC2 retest ouab 0.0493 | HEK counter2 0.015
C[C@@H](C[C@@H](O)[C@H](O)C(C)(C)O)[C@@H]1CC[C@]2(C)C3=CC[C@H]4C(C)(C)C(=O)CC[C@]4(C)[C@H]3CC[C@@]12C	Cl transport mod 4.8 | KCC2 secondary inactive | KCC2 bumet counter 0.031 | KCC2 sec2 inactive | HEK293 Tl flux inactive | KCC2 retest ouab inconclusive | HEK counter2 inactive
